From PubChem BioAssay
Most compounds without a hit are left out; they make up all but 1.7% or so of the library.
STEP block = inhibitors of human striatal-enriched phosphatase STEP | P54829 | recombinant STEP, OMFP fluorogenic substrate, fluorescence | inhibition, % at 20 µM | 360,000 tested, 0.25% active | AID 588621;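 active = inhibition at 20 µM, scaled per plate between control wells, above about 37%, limit read from the data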;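 note: 0% = DMSO with enzyme and substrate and 100% = substrate only without enzyme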
Target sequence (P54829 whole entry, looked up): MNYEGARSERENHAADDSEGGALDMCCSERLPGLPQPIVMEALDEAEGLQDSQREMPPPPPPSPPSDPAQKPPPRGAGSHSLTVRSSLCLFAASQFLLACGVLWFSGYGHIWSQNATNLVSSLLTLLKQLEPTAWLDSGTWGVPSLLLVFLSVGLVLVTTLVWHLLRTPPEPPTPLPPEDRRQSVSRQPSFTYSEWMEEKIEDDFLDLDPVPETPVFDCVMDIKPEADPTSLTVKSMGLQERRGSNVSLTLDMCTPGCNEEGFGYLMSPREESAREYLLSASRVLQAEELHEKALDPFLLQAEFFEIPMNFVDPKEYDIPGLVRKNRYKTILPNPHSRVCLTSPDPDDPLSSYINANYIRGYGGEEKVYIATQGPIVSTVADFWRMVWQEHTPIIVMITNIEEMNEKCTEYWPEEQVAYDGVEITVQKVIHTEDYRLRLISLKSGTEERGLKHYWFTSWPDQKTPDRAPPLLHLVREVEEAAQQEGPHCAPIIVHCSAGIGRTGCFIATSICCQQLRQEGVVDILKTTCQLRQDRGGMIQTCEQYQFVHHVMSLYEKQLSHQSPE
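Material: STEP (striatal-enriched tyrosine phosphatase) enzyme, cell-free; Compound dosing: 20 µM single dose in 1% DMSO; Technique: fluorescence read at 480 nm ex / 540 nm em; Times: reaction 20 min, ambient temperature; Medium: 50 mM Bis-Tris pH 6.0 with 2.5 mM DTT and 0.005% Tween 20; Also added: OMFP at 25 µM.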
Scp-1 inhibitor = blocks human Scp-1 phosphatase activity; Q9GZU7; Recombinant Scp1, phosphopeptide, malachite green phosphate absorbance; inhibition, % at 20 µM; 340,000 tested, 0.88% active;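 active = inhibition above about 50% at 20 µM, limit read from the data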;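 note: plate controls were DMSO wells with enzyme for no effect and wells lacking enzyme for full effect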
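Test system – truncated SCP-1 phosphatase (76-261aa) · Reagent – Phosphorylated 17-residue peptide substrate · Incubation – 45 min room-temperature reaction, 5 min colour, 30 min stabiliser · Detection – colorimetric phosphate reagent with accelerator and stabiliser, absorbance at 630 nm · Measure – % inhibition at 20 µM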
SUMO1-SIM PPI = modulators of human SUMO1-mediated protein-protein interactions | SUMO1 binding to a labelled peptide, TR-FRET, 1 h | inhibition, % at 20 µM | 360,000 tested, 0.33% active | P63165 | AID 602429; in the data active = inhibition above about 37%
Target sequence (P63165 whole entry, looked up): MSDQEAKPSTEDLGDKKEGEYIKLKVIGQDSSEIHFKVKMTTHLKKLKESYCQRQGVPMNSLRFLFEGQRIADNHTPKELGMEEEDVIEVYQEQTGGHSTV
LMPTP inh = LMPTP (human) inhibition; P24666; recombinant LMPTP-A, OMFP fluorogenic substrate, fluorescence intensity; inhibition, % at 20 µM; 360,000 tested, 0.22% active; AID 651560;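 active = compounds that cut the enzyme signal by at least half of the control window in the single-dose screen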;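 note: plate controls were DMSO wells with enzyme plus substrate for no effect and substrate without enzyme for full effect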
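Test system: LMPTP-A, protein tyrosine phosphatase of low molecular weight; Input: 0.625 nM enzyme; Incubation: 50 min dark incubation at room temperature; Signal: endpoint fluorescence intensity from OMFP dephosphorylation; Read-out basis: % inhibition versus control wells.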
DNMT1 inh = blocks human DNA methyltransferase DNMT1; P26358; DNMT1 molecular beacon, Hinp1I cleavage, fluorescence; inhibition (reported as % activation of signal), % at 10 µM; 360,000 tested, 0.83% active; AID 588458; in the data active = inhibition above about 50%
Scp1 confirm = confirmation of human Scp-1 phosphatase inhibitors; shares compounds with Scp-1 inhibitor; inhibition, % at 20 µM; recombinant SCP-1 catalytic domain, phosphate release, malachite green absorbance; AID 540281; 2,500 tested, 61% active;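 note: plate controls were DMSO with enzyme for no effect and buffer wells lacking enzyme for full effect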
Scp-1 MG ctr = colorimetric interference in Scp-1 counter-screen; 2,500 tested, under 10 active; apparent inhibition (interference), % at 20 µM; Colorimetric interference counterscreen, malachite green absorbance 630 nm; shares compounds with Scp-1 inhibitor;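 note: compounds added after enzyme reaction finished so only phosphate colour detection is probed; plate controls were DMSO wells with completed Scp-1 reaction for no effect and substrate wells lacking enzyme for full effect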
Scp1 DSF = binds human Scp-1, shifting its melting temperature | shares compounds with Scp-1 inhibitor | Recombinant SCP1, Sypro Orange thermal shift Tm | thermal shift relative to vanadate control, % at 40 µM | 1,500 tested, 25% active;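 active = substances whose mean melting-temperature shift, as a percentage of the reference inhibitor's shift, reaches about 5.3%, limit read from the data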;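 note: 0% = Tm of DMSO wells and 100% = Tm with sodium orthovanadate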
DNMT1 inh conf = DNMT1 inhibition confirmation, single concentration; shares compounds with DNMT1 inh; DNMT1 molecular beacon HinP1I cleavage, fluorescence; inhibition, % at 10 µM; 2,300 tested, 8% active; AID 602385;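 active = average inhibition of at least 30% in the single-concentration confirmation test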
Beacon interf = shows spectral interference in the DNMT1 beacon assay; 2,300 tested, 1% active; AID 602387; DNMT1 molecular beacon spectral interference counterscreen, fluorescence 485/520; shares compounds with DNMT1 inh; activation (fluorescence interference), % at 10 µM;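 active = activation of at least 30% at 10 µM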;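 note: DNMT1 catalytic domain with a HinP1I cleavage step and a FAM/dabcyl DNA beacon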
An asterisk follows results filed as active; . = no result shown.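 Rule for the calls, unless noted: active = inhibition of at least 30% at 20 µM; inactive = the rest.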

SMILES	STEP block	Scp-1 inhibitor	SUMO1-SIM PPI	LMPTP inh	DNMT1 inh	Scp1 confirm	Scp-1 MG ctr	Scp1 DSF	others
COc1ccc(C(=O)N/N=C/C23CC[C@@H](O)CC2(O)CC[C@@H]2[C@@H]3CCC3(C)C(C4=CC(=O)OC4)CCC23O)cc1 (stereo not given in full)	1	56*	2	-1	-2	2	-8	.
Clc1ccc(C(c2ccccc2)c2ncc[nH]2)cc1 (stereo not given)	-3	-7	6	0	1	.	.	.
Cc1cc(OC(C)C(=O)N[C@H](C(=O)O)c2ccccc2)c2c3c(c(=O)oc2c1)CCC3 (stereo not given in full)	-3	-1	5	-1	2	.	.	.
C[N+](C)(C)c1ccccc1	-3	52*	0	-1	-1	17	-11	.
CCOC(=O)CNC(=O)N1Cc2cc(-c3ccc(OC)cc3)ccc2-n2nncc2C1	1	.	0	1	3	.	.	.
CN1CCN(C(=O)COc2ccc(N(C)S(=O)(=O)c3ccc(F)cc3)cc2)CC1	-3	68*	-1	0	-1	-10	-11	.
C[C@]12CCC3C(CC[C@H]4C[C@@H](O)CC[C@]34C)C1C[C@@H](Br)[C@@H]2O (stereo not given in full)	.	59*	.	.	.	-4	-8	.
COC(=O)C1=C(c2ccc(F)cc2OCc2ccccc2)C[C@@H]2CC[C@H]1N2C(=O)NCCN1CCOCC1	-3	0	2	1	2	.	.	.
C[C@@H]1CN([C@H](C)CO)C(=O)CCCn2cc(nn2)CO[C@H]1CN(C)C(=O)Oc1ccc2ccccc2c1	-1	.	35	-2	6	.	.	.
O=C1C(=O)c2cccc3cccc1c23	-2	-5	-20	-2	-14	.	.	.
Cc1cc(/C=C2\C(=O)NC(=O)N(c3ccc(Br)cc3)C2=O)c(C)n1-c1cc(C(=O)O)cc(C(=O)O)c1	6	60*	28	5	83*	42*	-16	-1	DNMT1 inh conf=3;Beacon interf=-4
Cc1cc(/C=C2\C(=O)NC(=O)N(c3ccc(Cl)cc3)C2=O)c(C)n1-c1cccc(C(=O)O)c1	13	52*	19	1	74*	51*	-4	6.9*	DNMT1 inh conf=6;Beacon interf=0
C[Se]C[C@@H](N)C(=O)O	-1	68*	0	0	7	31*	-11	-23
CC(=NNC(=S)N1CC2CCC(CC2)C1)c1nccs1	3	7	-31	-1	-13	.	.	.
COC(=O)C1=C(c2c(C)noc2C)C[C@@H]2CC[C@H]1N2C(=O)N1CCCC1	-2	-3	3	1	3	.	.	.
CC12CCC3C(CCC4CC(=O)C(C(O)C(F)(F)F)CC43C)C1CCC2O (stereo not given)	0	-10	-5	0	-2	.	.	.
COc1ccc(/C=C/C=C2C(=O)NC(=S)NC2=O)cc1	2	50*	15	0	10	14	-8	.
c1cc2c(cc1N1CCOCC1)CNCc1cnnn1-2	-1	.	4	1	1	.	.	.
CCOC(=O)C1(c2ccccc2)Oc2ccccc2C(c2ccc(OC)cc2)=C1C(=O)OC (stereo not given)	0	97*	2	2	9	1	-18	.
Cc1ccc(-n2c(O)c(C=NCCC3=CCCCC3)c(=O)[nH]c2=O)cc1	-1	-5	2	0	4	.	.	.
CCOc1cc(C=C2C(=O)NC(=S)NC2=O)ccc1O	-3	50	-3	2	-4	7	-16	.
CCCC[N+]12CCC(CC1)C(=C(c1ccccc1)c1ccccc1)C2	1	98*	2	0	2	86*	-7	0
O=[N+]([O-])c1cc(S(=O)(=O)c2ccc(O)c([N+](=O)[O-])c2)ccc1O	2	56*	33	-3	41	61*	-8	17*
C[N+]1(CC(COCc2ccccc2)OC(=O)Cc2ccccc2)CCOCC1 (stereo not given)	-1	112*	-4	-1	11	89*	-4	-3
Nc1c(C(=O)NCC2CCCO2)c2nc3ccccc3nc2n1Cc1ccco1 (stereo not given)	2	-20	-4	3	-19	.	.	.
SMILES	STEP block	Scp-1 inhibitor	SUMO1-SIM PPI	LMPTP inh	DNMT1 inh	Scp1 confirm	Scp-1 MG ctr	Scp1 DSF	others
Fc1cccc(C2NCCc3[nH]cnc32)c1 (stereo not given)	-2	-13	1	-6	-1	.	.	.
COC(=O)C1=C(c2ccc(OC(F)(F)F)cc2)C[C@@H]2CC[C@H]1N2C(=O)NCCOc1ccccc1Cl	3	-18	2	2	10	.	.	.
C=CCN1CCc2cccc3c2[C@H]1Cc1ccc(O)c(O)c1-3	-1	-10	2	16	-14	.	.	.
COc1ccc2c3c1OC1C(O)C=CC4C(C2)[N+](C)(C)CCC341 (stereo not given)	-2	89*	-1	-1	-1	78*	-13	-20
COC(=O)C1=C(c2cccc(C#N)c2)C[C@@H]2CC[C@H]1N2C(=O)NCCO	2	71*	3	-2	6	2	-1	.
CC(C)[N+](C)(CCC(C(N)=O)(c1ccccc1)c1ccccc1)C(C)C	-1	99*	1	-1	3	91*	-7	-12
O=C(O)CCn1cc(C=C2C(=O)NC(=S)NC2=O)c(-c2cc3ccccc3oc2=O)n1	2	87*	10	0	53*	69*	-9	-9
CCN(CC)P(c1n(C)cc[n+]1C)N(CC)CC	4	99*	-1	0	3	83*	-11	-26
[N-]=[N+]=NCCN1CCC(O)CCC1=O (stereo not given)	1	2	5	-2	-1	.	.	.
O=C1C2C3CCC(O3)C2C(=O)N1CCO (stereo not given)	1	1	2	0	6	.	.	.
C[N+]1(CC2COC(c3ccco3)O2)CCCCC1 (stereo not given)	-1	109*	-1	0	0	84*	-17	-16
CC(C)Cc1[nH]c(=O)c(C#N)c2c1CCC2	0	87*	0	0	-1	-7	-10	.
COC(=O)C1=C(c2ccc(C(C)=O)cc2)C[C@@H]2CC[C@H]1N2C(=O)NCCOc1ccccc1Cl	1	-14	2	0	2	.	.	.
